For data set [1], the target named is Flag-tagged PRMT6 in HEK293T cells (Homo sapiens, UniProt Q96LA8). Description: Cellular PRMT6 assay. As to conditions: 20 h, up to 10 μM. It is filed as cell-based.
The test system of data set [2] is HEK293T. Nature of the data set: Cell viability assay. It is filed as cell-based. As to conditions: up to 10 μM, 3 days treatment. In short, it runs like this:
(§1)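 Cells seeded at 1 × 10^4 per well and left 24 h, then exposed for 3 days to serially diluted test compound starting at 10 μM. CCK-8 (WST-8) reagent added, followed by 4 h at 37 °C; absorbance read at 450 nm. Results given as average ± SD of three replicate experiments.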

In data set [3] the target is T1, PRMT6 (Homo sapiens, UniProt Q96LA8). Description: PRMT6 radiometric biochemical assay, 2 h preincubation.
The subject of data set [4] is PNT2. Nature of the data set: Cell viability assay. It is filed as cell-based. Conditions: PNT2, up to 10 μM, 3 days treatment. The method, boiled down: as §1
In data set [5] the test system is other 32 methyltransferases (PRMTs, PKMTs, DNMTs, RNA methyltransferase). Description: Methyltransferase selectivity panel: other 32 methyltransferases. It is filed as biochemical. Conditions: at 1 and 10 μM. The method, boiled down: (§2)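 Panel of 33 methyltransferases (8 PRMTs, 21 PKMTs, 3 DNMTs, 1 RNA methyltransferase) run by an earlier published protocol. Test compound at 1 μM and 10 μM; n = 3.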

For data set [6], the system named is HEK293T cells. Description: Toxicity to HEK293T cells seen in the cellular PRMT6 assay. It is filed as cell-based. Conditions: 20 h.
Data set [7] deals with MCF-7. Description: Cell viability assay. It is filed as cell-based. Conditions: MCF-7, up to 10 μM, 3 days treatment. The method, boiled down: as §1
The target of data set [8] is T1, PRMT6. Description: Methyltransferase selectivity panel: PRMT6. It is filed as biochemical. Conditions: at 1 and 10 μM. In short, it runs like this: as §2
Data set [9] addresses T1, PRMT6. Nature of the data set: Mass spectrometry analysis for assessing covalent binding. Conditions: PRMT6 incubated with compound for 2 h. The method, boiled down: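 Purified PRMT6 incubated with a 20-fold molar excess of test compound at room temperature, then acidified with 0.1% trifluoroacetic acid (aq.). Sample separated by HPLC on a 5–95% acetonitrile/water gradient and analysed by electrospray-ionisation time-of-flight mass spectrometry for mass shifts indicating covalent adducts.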

T1 sequence (Q96LA8 whole entry): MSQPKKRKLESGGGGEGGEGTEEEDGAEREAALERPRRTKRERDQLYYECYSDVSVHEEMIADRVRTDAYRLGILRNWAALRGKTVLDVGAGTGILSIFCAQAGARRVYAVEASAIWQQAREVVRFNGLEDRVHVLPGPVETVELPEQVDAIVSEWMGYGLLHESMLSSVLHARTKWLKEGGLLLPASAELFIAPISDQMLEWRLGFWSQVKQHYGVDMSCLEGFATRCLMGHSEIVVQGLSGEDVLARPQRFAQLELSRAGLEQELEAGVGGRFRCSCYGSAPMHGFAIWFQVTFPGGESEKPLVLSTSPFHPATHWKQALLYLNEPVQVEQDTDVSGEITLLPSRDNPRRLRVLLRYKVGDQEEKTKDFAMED
Chain of Flag-tagged PRMT6 in HEK293T cells (Q96LA8 whole entry): as above

With `Cc1cc(C)cc([C@H]2c3cc(C)ccc3NC(=O)CN2C(=O)c2ccc(Br)s2)c1` [(S)-2, 4-(5-bromothiophene-2-carbonyl)-5-(3,5-dimethylphenyl)-7-methyl-1,3,4,5-tetrahydro-2H-benzo[e][1,4]diazepin-2-one], the “reduction of cellular levels of H3R2me2a” value in [1] was “did not significantly reduce”. For the same molecule, the “reduction of cellular levels of H4R3me2a” value in [1] was “did not significantly reduce”. Besides, the “toxicity (cell viability)” value in data set [2], in data set [4] and in data set [7] was “Neither (R)-2 nor (S)-2 showed any significant toxicity” each time. For the same molecule, in data set [3], the “activity against PRMT6 (in words)” value is “inactive”. Further, the “inhibition of other 32 methyltransferases” value in [5] was “did not significantly inhibit”. The “toxicity to HEK293T cells” value in data set [6] (at 30 μM) is listed as “significant toxicity”. In addition, the “inhibition of PRMT6 in methyltransferase panel” value in data set [8] is given as “did not significantly inhibit”.
For the molecule `Cc1cc(C)cc([C@@H]2c3cc(C)ccc3NC(=O)CN2C(=O)c2ccc(Br)s2)c1` [(R)-2, 4-(5-bromothiophene-2-carbonyl)-5-(3,5-dimethylphenyl)-7-methyl-1,3,4,5-tetrahydro-2H-benzo[e][1,4]diazepin-2-one], the “toxicity (cell viability)” value in data set [2], in [4] and in data set [7] was “Neither (R)-2 nor (S)-2 showed any significant toxicity” in each case. Also, the “decrease in the IC50 value after compound preincubation with PRMT6” value in [3] (2 h preincubation versus no incubation) is “more than 100 fold”. Further, the “pattern of inhibition with respect to SAM cofactor and peptide substrate” value in data set [3] (2 h preincubation, IC50 at various SAM or peptide concentrations) is “noncompetitive”. Moreover, the “covalent modification of PRMT6” value in data set [9] is given as “No covalent modification”. The “inhibition of other 32 methyltransferases” value in data set [5] is given as “did not significantly inhibit”. Moreover, the “toxicity to HEK293T cells” value in data set [6] (up to 10 μM) is recorded as “did not show significant toxicity”. Moreover, in data set [8], the “inhibition of PRMT6 in methyltransferase panel” value was “potently inhibited”.
